ATG4B inhibitor: ATG4B (human) cysteine protease inhibition; AID 504462; Q9Y4P1; ATG4B cleavage of LC3-PLA2, NBD-HPC fluorescence, 1 h; inhibition, % at 8.33 µM; 0.51% of 340,000 active; in the data active = inhibition above about 40%
Target sequence (Q9Y4P1 whole entry, looked up): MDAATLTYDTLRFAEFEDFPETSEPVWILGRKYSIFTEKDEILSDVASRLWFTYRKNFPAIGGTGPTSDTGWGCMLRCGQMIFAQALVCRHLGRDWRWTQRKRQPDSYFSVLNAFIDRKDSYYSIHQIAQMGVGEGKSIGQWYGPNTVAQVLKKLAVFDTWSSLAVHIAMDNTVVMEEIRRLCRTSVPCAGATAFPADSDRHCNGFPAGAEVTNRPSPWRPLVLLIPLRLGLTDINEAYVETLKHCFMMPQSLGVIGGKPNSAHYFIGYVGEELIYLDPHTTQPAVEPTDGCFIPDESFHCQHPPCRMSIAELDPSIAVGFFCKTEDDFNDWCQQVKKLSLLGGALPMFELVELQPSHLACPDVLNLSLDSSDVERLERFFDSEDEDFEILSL
MT1-MMP act inh: inhibitors of human MT1-MMP activation; P50281; GFP/RFP ratio change, % at 20 µM; HT1080 RFP-PRO-GFP cells, GFP/RFP ratio fluorescence, overnight; percent of plate control window, DMSO zero; 0.061% of 360,000 active; AID 651647;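 active = GFP/RFP ratio change of at least 30% with cell ATP level not reduced by more than half and red fluorescence within 50% of control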
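Assay system: HT1080 RFP-PRO-GFP cells | Dosing: 20 µM single dose, 1% DMSO | Incubation: Cells overnight before dosing, compound overnight, 37 °C, 5% CO2 | Evaluation: GFP/RFP fluorescence ratio | Control set: DMSO-only wells and HT1080 RFP-L50D-GFP cell wells as references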
MPTP inh: blocks calcium-induced mitochondrial swelling | isolated mouse mitochondria, Ca2+ swelling absorbance, 30 min | inhibition, % at 10 µM | 1.4% of 360,000 active;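 active = inhibition of 50% or more, scaled per plate between neutral and stimulator controls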
SKN-1 block: C. elegans SKN-1 inhibition; C. elegans VP596 Pgst-4::GFP/RFP ratio, acrylamide-induced, 24 h; inhibition, % at 21.8 µM; 0.49% of 360,000 active; AID 624304;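 active = interference check ratio from 0.5 to 1.5 plus GFP to RFP signal ratio inhibition reaching or exceeding a fixed threshold, cut at about 30% in these data, passing the limit was not always enough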
PLA2 counter: counter-screen for ATG4B inhibitors: human phospholipase A2. shares compounds with ATG4B inhibitor. purified PLA2, NBD-C6-HPC fluorescence, 45 min. inhibition, % at 8.33 µM. 66% of 1,600 active. AID 588402; in the data active = inhibition above about 50%
Target sequence (P04054 whole entry, looked up): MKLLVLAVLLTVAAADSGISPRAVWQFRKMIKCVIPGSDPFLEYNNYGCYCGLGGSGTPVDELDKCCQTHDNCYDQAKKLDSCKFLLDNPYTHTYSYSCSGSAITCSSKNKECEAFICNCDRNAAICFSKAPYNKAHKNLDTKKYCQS
Hits are given with their value. This is a sample that favours compounds with a hit; in the whole collection about 2.3% have one here.

Cc1cc(C)c(OCC(=O)OCC(=O)N2c3ccccc3CC2C)c(C)c1 (stereo not drawn) was read as ATG4B inhibitor inactive, MT1-MMP act inh inactive, MPTP inh inactive and SKN-1 block inactive.
COc1ccc2[nH]c(C(=O)N3CCc4ccccc4C3)c(C)c2c1 was read as ATG4B inhibitor 62, MT1-MMP act inh inactive, MPTP inh inactive, SKN-1 block inactive and PLA2 counter 64.
Screening Cc1ccc(-n2cc(CNCCc3cscn3)c(-c3ccc(F)cc3)n2)cc1 returned ATG4B inhibitor inactive, MT1-MMP act inh inactive, MPTP inh inactive and SKN-1 block inactive.
For Cc1cc(C(=O)COc2cccnc2[N+](=O)[O-])c(C)n1Cc1cccs1 the results were ATG4B inhibitor inactive, MT1-MMP act inh inactive, MPTP inh inactive and SKN-1 block inactive.
Screening Cc1csc2c(N3CCN(C(=O)NC(C)(C)C)CC3)ncnc12 returned ATG4B inhibitor inactive, MT1-MMP act inh inactive, MPTP inh inactive and SKN-1 block inactive.
CCOc1cc(Br)c(Br)c(C=Nc2ccc(NC(C)=O)cc2)c1O was read as ATG4B inhibitor 66, MT1-MMP act inh inactive, MPTP inh inactive, SKN-1 block inactive and PLA2 counter 55.
For Cc1nc(NS(=O)(=O)c2ccc(Br)cc2)c2c3c(sc2n1)CCC3 the results were ATG4B inhibitor 68, MT1-MMP act inh inactive, MPTP inh inactive, SKN-1 block inactive and PLA2 counter 72.
Screening Cc1c(Cl)c([N+](=O)[O-])nn1CCCC(=O)Nc1cccc(Cl)c1Cl returned ATG4B inhibitor 60, MT1-MMP act inh inactive, MPTP inh inactive, SKN-1 block inactive and PLA2 counter 67.
Screening CCc1ccc2oc(-c3ccc(OC)cc3)cc(=Nc3cccc(C(=O)O)c3)c2c1 returned ATG4B inhibitor 81, MT1-MMP act inh inactive, MPTP inh inactive, SKN-1 block inactive and PLA2 counter 80.
For CCCCCCCC[n+]1cccc2c3ccccc3ccc21 the results were ATG4B inhibitor inactive, MT1-MMP act inh inactive, MPTP inh inactive and SKN-1 block inactive.
`CC(C)CC(=O)Nc1nnc(S(=O)(=O)N2c3ccccc3CC2C)s1` (stereo not drawn) gave ATG4B inhibitor inactive, MT1-MMP act inh inactive, MPTP inh inactive and SKN-1 block inactive.
For O=C(CSc1nccn1-c1ncc(C(F)(F)F)cc1Cl)c1ccc(Br)cc1 the results were ATG4B inhibitor 104, MT1-MMP act inh inactive, MPTP inh inactive, SKN-1 block inactive and PLA2 counter inactive.
For O=C(COC(=O)CCc1nc2ccccc2n1-c1ccccc1)Nc1cccc(Cl)c1 the results were ATG4B inhibitor inactive, MT1-MMP act inh inactive, MPTP inh inactive and SKN-1 block inactive.
Cc1cccn2c(=O)c(/C=C(\C#N)C(=O)NCc3ccco3)c(N3CCCC(C)C3)nc12 (stereo not drawn) was read as ATG4B inhibitor 51, MT1-MMP act inh inactive, MPTP inh inactive, SKN-1 block inactive and PLA2 counter 68.
For Cc1ccccc1-c1cc(-c2ccccc2O)n[nH]1 the results were ATG4B inhibitor 58, MT1-MMP act inh inactive, MPTP inh inactive, SKN-1 block inactive and PLA2 counter 65.
For Cc1ccccc1C(=O)NNC(=O)CSc1nc2ccccc2c(=O)[nH]1 the results were ATG4B inhibitor inactive, MT1-MMP act inh inactive, MPTP inh inactive and SKN-1 block inactive.
`NC(=O)C1CCN(C2=C(NS(=O)(=O)c3ccc(Br)cc3)C(=O)c3ccccc3C2=O)CC1` gave ATG4B inhibitor 64, MT1-MMP act inh inactive, MPTP inh inactive, SKN-1 block inactive and PLA2 counter 60.
For COc1ccc(CC(=O)OCC(=O)Nc2ccc(Br)cc2)cc1 the results were ATG4B inhibitor inactive, MT1-MMP act inh inactive, MPTP inh inactive and SKN-1 block inactive.
CC(C)c1ccc(NC2CCCN(C(=O)c3ccco3)C2)cc1 (stereo not drawn) was read as ATG4B inhibitor 54, MT1-MMP act inh inactive, MPTP inh inactive, SKN-1 block inactive and PLA2 counter 53.
Screening Cc1ccc(S(=O)(=O)N2[C@@H](c3ccc(C(C)(C)C)cc3)C(C(=O)O)=CC[C@H]2c2ccc(Cl)cc2)cc1 returned ATG4B inhibitor 46, MT1-MMP act inh inactive, MPTP inh inactive, SKN-1 block inactive and PLA2 counter 55.
For NC(=O)c1ccc(-n2nnnc2Oc2ccccc2)cc1 the results were ATG4B inhibitor 54, MT1-MMP act inh inactive, MPTP inh inactive, SKN-1 block inactive and PLA2 counter inactive.
Screening COC1=CC(=O)C(O)=C(CCCCCCC/C=C/CCCCCCCC2=C(O)C(=O)C=C(OC)C2=O)C1=O returned ATG4B inhibitor 52, MT1-MMP act inh inactive, MPTP inh inactive, SKN-1 block inactive and PLA2 counter 78.
`CN1OC(COC(=O)c2ccc(Cl)cc2Cl)CC1c1ccccc1` (stereo not drawn) gave ATG4B inhibitor inactive, MT1-MMP act inh inactive, MPTP inh inactive and SKN-1 block inactive.
`Cc1cc(/C=N/NC(=O)C(O)(c2ccccc2)c2ccccc2)c(C)n1-c1cccc(C(=O)O)c1` gave ATG4B inhibitor 52, MT1-MMP act inh inactive, MPTP inh inactive, SKN-1 block inactive and PLA2 counter 57.
COc1ccccc1/C=C/C=C(\C#N)C(=O)NC(C)c1ccccc1 (stereo not drawn) was read as ATG4B inhibitor inactive, MT1-MMP act inh inactive, MPTP inh inactive and SKN-1 block inactive.
For COC(=O)C(Cc1ccc(OC(=O)c2ccccc2Cl)cc1)N1Cc2ccccc2C1=O (stereo not drawn) the results were ATG4B inhibitor 83, MT1-MMP act inh inactive, MPTP inh inactive, SKN-1 block inactive and PLA2 counter 86.
Screening COC(=O)c1ccc(/C=C2\CCn3c2nc2cc(C(=O)O)ccc2c3=O)cc1 returned ATG4B inhibitor inactive, MT1-MMP act inh inactive, MPTP inh inactive and SKN-1 block inactive.
Screening [O-]C1=N/[N+](=C/c2ccccc2)CC1 returned ATG4B inhibitor inactive, MT1-MMP act inh inactive, MPTP inh inactive and SKN-1 block inactive.
`Cc1nc2c(C(=O)NCCc3ccccc3Cl)c[nH]n2c(=O)c1Cl` gave ATG4B inhibitor 43, MT1-MMP act inh inactive, MPTP inh inactive, SKN-1 block inactive and PLA2 counter 57.
For CCN(CC)S(=O)(=O)c1cc(NC(=O)C2=COCCO2)ccc1Cl the results were ATG4B inhibitor inactive, MT1-MMP act inh inactive, MPTP inh inactive and SKN-1 block inactive.
Screening O=C(O)c1ccc(-n2nc(C(F)(F)F)cc2-c2cccs2)cc1 returned ATG4B inhibitor inactive, MT1-MMP act inh inactive, MPTP inh inactive and SKN-1 block inactive.
For CC(C)Cc1ccc(C(C)C(=O)Nc2nccs2)cc1 (stereo not drawn) the results were ATG4B inhibitor inactive, MT1-MMP act inh inactive, MPTP inh inactive and SKN-1 block inactive.
